Test [1] concerns the target T1, 3-hydroxy-3-methylglutaryl-coenzyme A reductase (Homo sapiens) (UniProt P04035).
T1 sequence (whole entry): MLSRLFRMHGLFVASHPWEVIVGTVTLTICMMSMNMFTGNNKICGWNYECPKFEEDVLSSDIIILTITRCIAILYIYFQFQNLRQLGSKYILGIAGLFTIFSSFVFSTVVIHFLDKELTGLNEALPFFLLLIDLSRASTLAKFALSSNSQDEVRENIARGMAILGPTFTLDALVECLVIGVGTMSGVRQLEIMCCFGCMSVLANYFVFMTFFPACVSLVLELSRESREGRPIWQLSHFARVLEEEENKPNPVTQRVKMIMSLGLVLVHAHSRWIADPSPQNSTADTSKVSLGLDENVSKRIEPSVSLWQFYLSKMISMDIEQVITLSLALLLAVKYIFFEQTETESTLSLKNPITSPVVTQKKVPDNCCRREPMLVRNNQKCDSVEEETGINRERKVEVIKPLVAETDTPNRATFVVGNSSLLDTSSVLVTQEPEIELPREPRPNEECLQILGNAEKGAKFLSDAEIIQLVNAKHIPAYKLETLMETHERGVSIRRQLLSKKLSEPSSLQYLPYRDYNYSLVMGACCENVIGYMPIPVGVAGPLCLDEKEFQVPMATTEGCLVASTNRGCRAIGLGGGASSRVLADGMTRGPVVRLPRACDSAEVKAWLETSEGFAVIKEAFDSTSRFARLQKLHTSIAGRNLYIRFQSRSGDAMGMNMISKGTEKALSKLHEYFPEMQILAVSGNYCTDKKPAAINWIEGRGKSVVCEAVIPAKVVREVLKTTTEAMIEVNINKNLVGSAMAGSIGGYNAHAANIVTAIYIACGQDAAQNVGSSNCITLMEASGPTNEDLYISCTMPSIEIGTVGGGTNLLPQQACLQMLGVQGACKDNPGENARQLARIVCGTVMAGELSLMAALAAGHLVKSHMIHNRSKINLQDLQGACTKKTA
The experiment in a line: (§1) Inhibition of HMG-CoA reductase compared to mevinolin. It counts as functional. The essentials: (§2)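 Solubilized, partially purified rat liver HMG-CoA reductase. IC50 from four or five inhibitor concentrations. Relative potency compared IC50 with mevinolin (set to 100), corrected for molecular weight.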

The target in test [2] is T2, 3-hydroxy-3-methylglutaryl-coenzyme A reductase (Rattus norvegicus) (UniProt P51639).
T2 sequence (whole entry): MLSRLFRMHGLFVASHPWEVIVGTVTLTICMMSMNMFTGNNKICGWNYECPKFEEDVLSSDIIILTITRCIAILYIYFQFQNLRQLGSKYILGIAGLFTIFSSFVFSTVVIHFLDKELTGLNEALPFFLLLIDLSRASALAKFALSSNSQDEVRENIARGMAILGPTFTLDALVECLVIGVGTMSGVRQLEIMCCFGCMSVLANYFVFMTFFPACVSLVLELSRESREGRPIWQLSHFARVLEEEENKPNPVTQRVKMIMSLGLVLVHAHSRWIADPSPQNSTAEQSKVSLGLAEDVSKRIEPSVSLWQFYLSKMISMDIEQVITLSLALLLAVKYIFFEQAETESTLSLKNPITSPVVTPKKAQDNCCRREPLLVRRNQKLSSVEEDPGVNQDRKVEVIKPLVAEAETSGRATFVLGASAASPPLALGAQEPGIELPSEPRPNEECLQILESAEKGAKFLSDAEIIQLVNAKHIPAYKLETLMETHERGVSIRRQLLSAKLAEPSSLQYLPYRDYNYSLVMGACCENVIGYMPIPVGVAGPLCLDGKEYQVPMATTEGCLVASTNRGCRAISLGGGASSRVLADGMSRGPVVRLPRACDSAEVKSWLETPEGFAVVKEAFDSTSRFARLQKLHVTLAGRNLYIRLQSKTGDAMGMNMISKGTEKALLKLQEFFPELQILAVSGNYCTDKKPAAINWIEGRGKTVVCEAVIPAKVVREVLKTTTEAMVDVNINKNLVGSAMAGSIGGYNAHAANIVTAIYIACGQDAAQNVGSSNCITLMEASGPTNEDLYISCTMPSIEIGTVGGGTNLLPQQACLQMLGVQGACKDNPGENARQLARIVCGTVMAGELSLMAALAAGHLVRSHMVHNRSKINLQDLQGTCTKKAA
Described as §1. The method in brief:
as §2

The subject of the next test is Canis familiaris. In words: Tested in vivo for hypocholesterolemic activity by measuring its ability to decrease serum LDL-cholesterol, after oral administration of 25 mg/kg per day for 14 days in male Beagle dogs. It counts as functional, Canis lupus familiaris. The method in brief: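 Male beagle dogs (n = 4) given neat compound in gelatine capsules daily at 3:00 p.m.; controls received empty capsules. After an overnight fast, venous blood was drawn at 8:00 a.m. Serum lipoproteins were separated by ultracentrifugation (densities 1.006/1.063/1.21). LDL-cholesterol reported as % change versus control.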

For test [3], the target named is T3, 3-hydroxy-3-methylglutaryl-coenzyme A reductase (Homo sapiens, UniProt P04035).
T3 sequence (P04035 whole entry): T1 sequence (whole entry)
The experiment in a line: Inhibition of the incorporation of sodium [14C]acetate into cholesterol in HEP G2 cells. It counts as functional, cell-based, HepG2.

For test [4], the target named is T4, 3-hydroxy-3-methylglutaryl-coenzyme A reductase (Rattus norvegicus, UniProt P51639).
T4 sequence (P51639 whole entry): T2 sequence (whole entry)
The experiment in a line: In vitro inhibition of HMG-CoA reductase in solubilized rat liver.

Test [5] deals with Oryctolagus cuniculus. In words: Tested in vivo for hypocholesterolemic activity by measuring its ability to decrease serum total cholesterol, after oral administration of 10 mg/kg body wt. per day in normolipidemic NZW rabbits. It counts as functional. The method in brief:
(§3)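 NZW rabbits (n = 5 or 6) dosed orally daily for 10 days. Serum total cholesterol reported as % change versus control. For 20 mg/kg, that dose was given on days 11-20 after 10 mg/kg, with the value read on day 20. Error given as SEM.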

Test [6] is filed under the species Rattus norvegicus. The experiment in a line: Potency relative to mevinolin was determined with respect to IC50. […]. It is filed as functional.
In test [7] the test system is Rattus norvegicus. The experiment in a line: In vivo inhibition of hepatic cholesterol de novo synthesis in rat after oral administration of 5 mg/kg dose. It counts as functional.
For test [8], the species on record is Rattus norvegicus. In words: In vitro inhibition of microsomal lipid peroxidation. It counts as functional. The method in brief: (§4)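 Rat liver microsomes in 50 mM Tris-HCl pH 7.4 with 100 mM KCl and 6.0 mM MgCl2, final protein 0.4 mg/mL. Peroxidation was started with ADP (2 mM)/FeCl3 (10 μM) plus an NADPH-regenerating system. Incubation 30 min at 37 °C with shaking. Thiobarbituric acid reactive substances were read at 535 nm.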

For test [9], the species on record is Rattus norvegicus. The experiment in a line: In vitro inhibition of microsomal lipid peroxidation at 10e-5 M conc. It counts as functional. The method in brief: as §4
For test [10], the species on record is Rattus norvegicus. In words: Compound was tested for inhibition of microsomal lipid peroxidation and the potency relative to terbufucine was determined. It counts as functional. The essentials: as §4
The subject of test [11] is Rattus norvegicus. In words: Compound was tested for effect on body weight after oral administration of 100 mg/kg in male rats. It counts as functional. The essentials: (§5)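 Male HOE:WISKf (SPF 71) rats, initial body weight over 180 g, n = 10 per group, dosed once daily in the morning by gavage in polyethylene glycol 400 for 7 days; controls received vehicle. Fasted after last dose, bled retroorbitally 24 h later under mild ether. Liver and body weight recorded. Pooled group serum was ultracentrifuged into VLDL (<1.006), LDL (1.006-1.04) and HDL (1.04-1.21). Values are % change versus control.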

Test [12] deals with Rattus norvegicus. The experiment in a line: Compound was tested for effect on serum HDL after oral administration of 100 mg/kg in male rats. It is filed as functional. The method in brief:
as §5

Test [13] has as its system Rattus norvegicus. In words: Compound was tested for effect on serum VLDL after oral administration of 100 mg/kg in male rats. It counts as functional. The essentials:
as §5

The test system of test [14] is Rattus norvegicus. In words: Compound was tested for effect on liver weight after oral administration of 100 mg/kg in male rats. It counts as functional. The method in brief: as §5
The test system of test [15] is Rattus norvegicus. The experiment in a line: Compound was tested for effect on serum LDL after oral administration of 100 mg/kg in male rats. It is filed as functional. The method in brief: as §5
The species named for test [16] is Sus scrofa. In words: In vitro inhibition of Cu2+ catalyzed LDL oxidation. It counts as functional. The method in brief: (§6)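 Porcine plasma LDL isolated by sequential ultracentrifugation (density 1.019-1.063 g/mL), dialysed against PBS pH 7.4, then diluted to 0.1 mg/mL protein. Preincubated 1 h at 37 °C under N2 with compound in ethanol. Oxidised with 5 μM Cu2+ for 2 h at 37 °C in air. Fluorescence read at ex 365/em 430 nm.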

The species entered for test [17] is Sus scrofa. The experiment in a line: Compound was tested for inhibition of Cu2+ catalyzed LDL oxidation and the potency relative to terbufucine was determined. It counts as functional. The essentials: as §6
Test [18] concerns the target T4, 3-hydroxy-3-methylglutaryl-coenzyme A reductase. The experiment in a line: In vitro inhibition of solubilized HMG-CoA reductase in rat liver.
Test [19] concerns Oryctolagus cuniculus. The experiment in a line: Tested in vivo for hypocholesterolemic activity by measuring its ability to decrease serum total cholesterol, after oral administration of 50 mg/kg body wt. per day in normolipidemic NZW rabbits. It is filed as functional. The essentials:
as §3

pIC50: −log10 of the molar value.

The term pIC50 denotes the negative decadic logarithm of the IC50, by convention in mol/L. Broadly, the inhibition is the relative decrease from the control value, in per cent.

As for `CC(C)c1cc(-c2ccc(F)cc2)cc(-c2ccc(F)cc2)c1OCC(O)C[C@@H](O)CC(=O)[O-].[Na+]` (stereo not given in full), the values for the Relative potency in test [1] and in test [2] were 90 and 43, respectively. The Change in the test on Canis familiaris is 3%. The negative logarithm of the IC50 (pIC50) in test [3] is 7.26; in test [4], 7.77.
With `CC(C)c1cc(-c2ccc(F)cc2)c(OCC2C[C@@H](O)CC(=O)O2)c(C(C)C)c1` (stereo not given in full), the Change in the test on Oryctolagus cuniculus [5] is on record as -30%. Also, the Relative potency was found to be 250 in test [1] and 103 in the test filed under Rattus norvegicus [6]. The molecule further showed a pIC50 in test [3] of 8.74. In the test on Rattus norvegicus [7], this molecule gave a Cholesterol of 11.4%.
As for `CC(=O)Oc1c(C(C)C)c(-c2ccc(F)cc2)c(O)c(C(C)C)c1C(C)C`, the pIC50 in the test filed under Rattus norvegicus [8] was 5.32. For the same molecule, the inhibition in the test listed under Rattus norvegicus [9] is 83%. This molecule returned a Relative potency in the test filed under Rattus norvegicus [10] of 2.
In the case of `CCOC(=O)C(C)(C)Oc1ccc(Cl)cc1` [CLOFIBRATE], the Change is 8% with Rattus norvegicus [11]; -29% in the test on Rattus norvegicus [12]; -40% in the test with Rattus norvegicus [13]; 15% with Rattus norvegicus [14]; -19% with Rattus norvegicus [15].
Turning to `CC(=O)Oc1c(-c2ccc(F)cc2)c(C(C)C)c(O)c(C(C)C)c1C(C)C`, the values for the pIC50 in the test filed under Rattus norvegicus [8] and in the test listed under Sus scrofa [16] were 5.55 and 6.82, respectively. This molecule registered an inhibition in the test listed under Rattus norvegicus [9] of 98%. The Relative potency in the test listed under Rattus norvegicus [10] came to 4; in the test filed under Sus scrofa [17], 73.
In [18], `Cc1cc(-c2ccccc2)nc(-c2ccc(F)cc2)c1/C=C/[C@@H](O)C[C@@H](O)CC(=O)O` showed a pIC50 of 7.42.
For `CC(C)c1cc(Sc2ccc(F)cc2)cc(-c2ccc(F)cc2)c1O`, the pIC50 in the test listed under Rattus norvegicus [8] was 5.52; in the test listed under Sus scrofa [16], 6.00. For the same molecule, in the test listed under Rattus norvegicus [9], the inhibition is 95%. The Relative potency in the test filed under Rattus norvegicus [10] came to 3; in the test filed under Sus scrofa [17], 11.
As for `O=C1C[C@H](O)CC(COc2c(Cl)cc(Cl)cc2CC2CCCCC2)O1` (stereo not given in full), in the test on Oryctolagus cuniculus [19], the Change is listed as -11%. In the test filed under Rattus norvegicus [6], this molecule came in with a Relative potency of 74. The same molecule registered a Cholesterol in the test on Rattus norvegicus [7] of 36.4%.
In test [18], `CC(C)c1c(CCC(O)C[C@@H](O)CC(=O)O)c(-c2ccc(F)cc2)cn1-c1ccccc1` (stereo not given in full) had a negative-log IC50 (pIC50) of 8.52.
In the test filed under Rattus norvegicus [6], `O=C1C[C@H](O)CC(COc2c(Cl)cc(Cl)cc2C(c2ccc(F)cc2)c2ccc(F)cc2)O1` (stereo not given in full) came in with a Relative potency of 40. In the test on Rattus norvegicus [7], the Cholesterol is given as 65.6%.

(Values after ChEMBL document CHEMBL1125911, “Synthesis and biological activity of new HMG-CoA reductase inhibitors. 3. Lactones of 6-phenoxy-3,5-dihydroxyhexanoic acids” (J Med Chem, 1991).)
